Source: ChEMBL document CHEMBL3421535, “Antioxidative compounds from Garcinia buchananii stem bark” (J Nat Prod, 2015)
pEC50: −log10 of the molar value. Several values for one entry are separate records, joined by “and”; a condition that tells them apart may be missing. Equal entries are not always repeated.

How the values were obtained:
Assay type in all cases: physicochemical
[1] = Antioxidant activity assessed as trolox equivalent of APPH radical scavenging activity preincubated for 30 mins followed by APPH addition measured after 90 mins by hydrophilic-ORAC fluorescence assay; conditions: 1.5 h
Summary of the method: (§1)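 Hydrophilic TEAC (ABTS) or hydrophilic ORAC run by the previously reported method. Each sample was measured in quadruplicate; values are mean ± SD.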

[2] = Antioxidant activity assessed as trolox equivalent of […] radical scavenging activity preincubated for 30 mins followed by […] addition measured after 90 mins by lipophilic-ORAC fluorescence assay; conditions: 1.5 h
Summary of the method: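 Lipophilic ORAC adapted from the Madrona procedure. Trolox standards (200, 100, 50, 25, 12.5 μM) and sample dilutions were made in 7% (w/v) randomly methylated β-cyclodextrin in acetone/H2O (1:1), which also served as blank. Fluorescein and AAPH were prepared in 10 mM phosphate buffer, pH 7.4. AAPH was added after incubation. Read-out otherwise as H-ORAC; quadruplicate, mean ± SD.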

[3] = Antioxidant activity assessed as trolox equivalent of ABTS radical scavenging activity after 10 mins by hydrophilic-TEAC fluorescence assay; summary of the method: as §1
[4] = Antioxidant activity assessed as H2O2 scavenging activity after 15 mins
Summary of the method: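 H2O2 scavenging run by the previously reported method. Each sample was measured in triplicate; values are mean ± SD.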

[5] = Antioxidant activity assessed as trolox equivalent of ABTS radical scavenging activity after 10 mins by lipophilic-TEAC […] assay
Summary of the method: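 Lipophilic ABTS TEAC, a modification of the H-TEAC method. Trolox standards (1000, 500, 250, 125, 62.5 μM) and sample dilutions were prepared in 50% DMSO/H2O. Pure DMSO was added to give 10% final DMSO. Processing and measurement followed H-TEAC; quadruplicate, mean ± SD.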

[6] = Antioxidant activity assessed as trolox equivalent of ABTS radical scavenging activity measured for 1 to 6 mins by lipophilic-TEAC […] assay
Summary of the method: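 Lipophilic TEAC adapted from the hydrophilic ABTS method: Trolox standards (1000, 500, 250, 125, 62.5 μM) and sample dilutions made in 50% DMSO. Pure DMSO added to wells, giving 10% DMSO final. Otherwise processed, measured and handled as in H-TEAC. Quadruplicate analyses, mean ± SD.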

[7] = Antioxidant activity assessed as trolox equivalent of […] radical scavenging activity preincubated for 30 mins followed by […] addition measured every 1.14 mins for 120 mins by lipophilic-ORAC fluorescence assay; conditions: 2 h
Summary of the method: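 Lipophilic ORAC (modified Madrona procedure): Trolox standards (200–12.5 μM) and samples diluted in 7% RMCD in acetone/water 1:1. Fluorescein and AAPH prepared in 10 mM phosphate buffer pH 7.4. Fluorescein mixed with standard, sample or RMCD blank, incubated as in H-ORAC, then AAPH added. Read-out and data handling as in H-ORAC. Quadruplicate, mean ± SD.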

Compound	Activity [1]	Activity [2]	Activity [3]	pEC50 [4]	Activity [5]	Activity [6]	Activity [7]
COc1c(O)ccc2c1Oc1cc(O)c(CC=C(C)C)c(O)c1C(=O)O2	2.5 mmolequiv/mmol	4.34 mmolequiv/mmol	0.89 mmolequiv/mmol	≥ 4.34	1.68 mmolequiv/mmol		
O=c1c2cc(O)ccc2oc2cccc(O)c12	2.43 mmolequiv/mmol	2.95 mmolequiv/mmol	0.4 mmolequiv/mmol	4.10	1.33 mmolequiv/mmol		
O=c1c(O)c(-c2ccc(O)c(O)c2)oc2cc(O)cc(O)c12 [QUERCETIN]	9.36 mmolequiv/mmol	11.94 mmolequiv/mmol	4.85 mmolequiv/mmol	5.21	4.84 mmolequiv/mmol	3.1 mMequiv	10.4 umolequiv/umol
O=C1CC(c2ccc(O)cc2)Oc2cc(O)cc(O)c21 (racemic)	6.2 mmolequiv/mmol	7.35 mmolequiv/mmol	1.98 mmolequiv/mmol	5.07	2.94 mmolequiv/mmol	1.14 mMequiv	
Cc1cc(C(C)(C)C)c(O)c(C(C)(C)C)c1 [BUTYLATED HYDROXYTOLUENE]		0.2 mmolequiv/mmol and 0.12 umolequiv/umol			0.76 mmolequiv/mmol	0.27 mMequiv	
CC(C)=CC[C@H]1C[C@@]23C[C@@H](CC=C(C)C)C(C)(C)[C@@](CC=C(C)C)(C(=O)C(C(=O)c4ccc(O)c(O)c4)=C2OC1(C)C)C3=O [CAMBOGIN]	0.6 mmolequiv/mmol	3.68 mmolequiv/mmol	0.48 mmolequiv/mmol	4.08	1.67 mmolequiv/mmol		
COc1cc(C(=O)c2c(O)cc3c(c2OC)C=CC(C)(C)O3)ccc1O	2.44 mmolequiv/mmol	4.87 mmolequiv/mmol	0.4 mmolequiv/mmol	≥ 4.27	1.04 mmolequiv/mmol		

Continued by rising pEC50 [4], values first:

Activity [1]	Activity [2]	Activity [3]	pEC50 [4]	Activity [5]	Compound	Activity [6]	Activity [7]
1.16 mmolequiv/mmol	2.74 mmolequiv/mmol	0.84 mmolequiv/mmol	4.58	2.06 mmolequiv/mmol	CC1(C)C=Cc2c(cc3oc4c(O)c(O)ccc4c(=O)c3c2O)O1 [JACAREUBIN]		
0.62 mmolequiv/mmol	0.73 mmolequiv/mmol	1.16 mmolequiv/mmol	4.62	1.09 mmolequiv/mmol	O=C1O[C@H]([C@@H](O)CO)C(O)=C1O [ASCORBIC ACID]	1.05 mMequiv	
1.06 mmolequiv/mmol	3.81 mmolequiv/mmol	0.89 mmolequiv/mmol	4.71	2.96 mmolequiv/mmol	CC(C)=CCc1c(O)cc2oc3c(O)c(O)ccc3c(=O)c2c1O		
4.38 mmolequiv/mmol	6.96 mmolequiv/mmol	1.48 mmolequiv/mmol	4.76	2.92 mmolequiv/mmol	O=C1c2c(O)cc(O)c(-c3coc4cc(O)cc(O)c4c3=O)c2O[C@H](c2ccc(O)c(O)c2)[C@H]1O		
1.28 mmolequiv/mmol	3.44 mmolequiv/mmol	0.81 mmolequiv/mmol	4.80	1.92 mmolequiv/mmol	C=C(C)[C@@H](CC=C(C)C)C[C@@]12C[C@@H](CC=C(C)C)C(C)(C)[C@@](CC=C(C)C)(C(=O)C(C(=O)c3ccc(O)c(O)c3)=C1O)C2=O [GARCINOL]		
6.61 mmolequiv/mmol	9.3 mmolequiv/mmol	2.48 mmolequiv/mmol	4.95	2.84 mmolequiv/mmol	O=C1c2c(O)cc(O)cc2O[C@H](c2ccc(O)c(O)c2)C1O (single isomer, unassigned) [(+)-TAXIFOLIN]		
7.54 mmolequiv/mmol	14.56 mmolequiv/mmol	3.5 mmolequiv/mmol	5.07	4.95 mmolequiv/mmol	O=C1c2c(cc(O)c([C@@H]3C(=O)c4c(O)cc(O)cc4O[C@H]3c3ccc(O)c(O)c3)c2O)O[C@H](c2ccc(O)c(O)c2)[C@H]1O		
9.98 mmolequiv/mmol	15.69 mmolequiv/mmol	3.71 mmolequiv/mmol	5.39	5.01 mmolequiv/mmol	Oc1cc(O)c2c(c1)O[C@H](c1ccc(O)c(O)c1)[C@H](O)C2 [(-)-EPICATECHIN]		
13.73 mmolequiv/mmol	15 mmolequiv/mmol	5.58 mmolequiv/mmol	5.55	5.29 mmolequiv/mmol	O=C1c2c(O)cc(O)c([C@@H]3C(=O)c4c(O)cc(O)cc4O[C@H]3c3ccc(O)c(O)c3)c2O[C@H](c2ccc(O)c(O)c2)[C@H]1O		
